According to the M2OR odorant receptor database:
Where a chain is given by its changes, count along the chain named.

What was measured:
Settings in all cases: stereoisomer not certain
OR56B4 (Homo sapiens) = biological target: T1, OR56B4 (Homo sapiens) (UniProt Q8NH76)
T1 sequence (whole entry): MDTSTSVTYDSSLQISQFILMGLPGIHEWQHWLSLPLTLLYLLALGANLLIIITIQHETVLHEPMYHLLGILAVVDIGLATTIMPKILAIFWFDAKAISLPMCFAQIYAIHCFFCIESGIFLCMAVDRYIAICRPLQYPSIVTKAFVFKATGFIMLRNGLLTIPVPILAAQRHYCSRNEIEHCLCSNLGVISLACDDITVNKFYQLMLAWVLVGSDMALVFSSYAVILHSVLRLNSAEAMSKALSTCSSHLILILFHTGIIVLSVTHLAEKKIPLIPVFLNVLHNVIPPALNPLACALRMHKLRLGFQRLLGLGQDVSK
How it was run: (§1)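 Each entry records the cell line, G-protein, co-transfected protein and tags used. Methods varied with the source, often transient luciferase assays in mammalian cell lines. A receptor–molecule pair is called responsive (active) if the original authors judged its signal statistically different from baseline and non-responsive (inactive) otherwise.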

OR5A1 (Homo sapiens) = biological target: T2, OR5A1 (Homo sapiens) (UniProt Q8NGJ0)
T2 sequence (whole entry): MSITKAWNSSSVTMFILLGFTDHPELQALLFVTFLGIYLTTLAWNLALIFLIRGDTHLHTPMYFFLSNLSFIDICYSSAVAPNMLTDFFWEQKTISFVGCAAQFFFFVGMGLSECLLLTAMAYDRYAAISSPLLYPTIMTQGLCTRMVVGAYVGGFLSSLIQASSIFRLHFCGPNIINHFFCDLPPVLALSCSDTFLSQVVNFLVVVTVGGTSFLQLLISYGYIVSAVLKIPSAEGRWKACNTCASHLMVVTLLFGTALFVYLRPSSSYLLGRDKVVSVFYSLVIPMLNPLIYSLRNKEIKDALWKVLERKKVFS
How it was run: as §1

OR5A1 D183N = tested on: T3, OR5A1 D183N
T3 sequence (whole entry): T2 sequence (whole entry) with D183N
How it was run: as §1

OR5A2 (Homo sapiens) = biological target: T4, OR5A2 (Homo sapiens) (UniProt Q8NGI9)
T4 sequence (whole entry): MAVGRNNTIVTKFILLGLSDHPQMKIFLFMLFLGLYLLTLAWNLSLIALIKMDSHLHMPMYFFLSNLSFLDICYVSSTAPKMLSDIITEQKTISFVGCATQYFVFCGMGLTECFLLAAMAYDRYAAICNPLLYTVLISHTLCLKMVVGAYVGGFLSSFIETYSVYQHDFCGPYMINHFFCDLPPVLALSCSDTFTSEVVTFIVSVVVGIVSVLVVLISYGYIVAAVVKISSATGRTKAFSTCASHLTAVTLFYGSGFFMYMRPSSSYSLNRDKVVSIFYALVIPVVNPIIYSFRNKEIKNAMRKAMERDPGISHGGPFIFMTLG
How it was run: as §1

OR5AC2 (Homo sapiens) = biological target: T5, OR5AC2 (Homo sapiens) (UniProt Q9NZP5)
T5 sequence (whole entry): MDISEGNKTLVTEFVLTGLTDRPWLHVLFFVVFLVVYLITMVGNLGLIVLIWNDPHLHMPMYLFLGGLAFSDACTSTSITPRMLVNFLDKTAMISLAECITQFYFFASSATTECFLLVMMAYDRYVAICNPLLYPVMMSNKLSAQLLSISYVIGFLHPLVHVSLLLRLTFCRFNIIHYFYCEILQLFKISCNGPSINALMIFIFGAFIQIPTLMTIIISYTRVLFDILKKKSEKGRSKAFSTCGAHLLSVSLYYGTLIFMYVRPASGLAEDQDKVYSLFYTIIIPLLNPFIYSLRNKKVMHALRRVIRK
How it was run: as §1

OR5AK2 (Homo sapiens) = biological target: T6, OR5AK2 (Homo sapiens) (UniProt Q8NH90)
T6 sequence (whole entry): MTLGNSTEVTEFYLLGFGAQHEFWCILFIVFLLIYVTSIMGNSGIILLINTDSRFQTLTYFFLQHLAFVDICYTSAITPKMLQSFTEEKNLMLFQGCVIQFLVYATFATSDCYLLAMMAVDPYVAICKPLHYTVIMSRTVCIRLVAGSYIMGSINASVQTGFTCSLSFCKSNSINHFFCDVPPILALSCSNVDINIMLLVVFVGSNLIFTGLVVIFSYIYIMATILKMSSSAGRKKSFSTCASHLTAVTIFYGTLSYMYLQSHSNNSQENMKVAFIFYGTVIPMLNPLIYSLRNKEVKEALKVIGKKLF
How it was run: as §1

OR5AN1 (Homo sapiens) = biological target: T7, OR5AN1 (Homo sapiens) (UniProt Q8NGI8)
T7 sequence (whole entry): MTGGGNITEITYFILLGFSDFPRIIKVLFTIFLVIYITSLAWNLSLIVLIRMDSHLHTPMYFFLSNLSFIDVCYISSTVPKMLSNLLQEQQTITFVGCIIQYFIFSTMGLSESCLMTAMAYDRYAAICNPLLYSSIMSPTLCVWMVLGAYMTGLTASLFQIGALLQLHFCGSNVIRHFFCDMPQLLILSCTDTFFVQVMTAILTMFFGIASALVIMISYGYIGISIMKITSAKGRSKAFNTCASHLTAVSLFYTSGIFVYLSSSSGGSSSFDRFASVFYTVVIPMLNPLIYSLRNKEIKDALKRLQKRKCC
How it was run: as §1

OR5AP2 (Homo sapiens) = biological target: T8, OR5AP2 (Homo sapiens) (UniProt Q8NGF4)
T8 sequence (whole entry): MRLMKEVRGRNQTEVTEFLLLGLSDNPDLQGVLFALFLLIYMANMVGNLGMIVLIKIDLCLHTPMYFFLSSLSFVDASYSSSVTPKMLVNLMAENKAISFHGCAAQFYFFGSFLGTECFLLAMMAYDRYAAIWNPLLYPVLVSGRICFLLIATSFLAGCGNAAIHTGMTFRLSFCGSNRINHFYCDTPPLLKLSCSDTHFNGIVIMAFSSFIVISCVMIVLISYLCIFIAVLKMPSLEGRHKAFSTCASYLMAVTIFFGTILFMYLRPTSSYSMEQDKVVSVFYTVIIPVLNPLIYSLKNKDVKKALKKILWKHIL
How it was run: as §1

OR5AC1 (Homo sapiens) = OR5AC1 (Homo sapiens) (UniProt P0C628)
OR5AC1 (Homo sapiens), sequence (P0C628 whole entry): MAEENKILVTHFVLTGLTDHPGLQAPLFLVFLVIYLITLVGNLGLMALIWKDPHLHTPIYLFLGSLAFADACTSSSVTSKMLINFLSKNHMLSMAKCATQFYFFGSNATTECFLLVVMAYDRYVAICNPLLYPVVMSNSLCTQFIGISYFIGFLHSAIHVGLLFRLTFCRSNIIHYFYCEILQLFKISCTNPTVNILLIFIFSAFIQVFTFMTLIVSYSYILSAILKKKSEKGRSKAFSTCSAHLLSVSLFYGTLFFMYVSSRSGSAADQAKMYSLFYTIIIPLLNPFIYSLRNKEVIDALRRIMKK
How it was run: as §1

OR5AL1 (Homo sapiens) = OR5AL1 (Homo sapiens) (UniProt P0C617)
OR5AL1 (Homo sapiens), sequence (P0C617 whole entry): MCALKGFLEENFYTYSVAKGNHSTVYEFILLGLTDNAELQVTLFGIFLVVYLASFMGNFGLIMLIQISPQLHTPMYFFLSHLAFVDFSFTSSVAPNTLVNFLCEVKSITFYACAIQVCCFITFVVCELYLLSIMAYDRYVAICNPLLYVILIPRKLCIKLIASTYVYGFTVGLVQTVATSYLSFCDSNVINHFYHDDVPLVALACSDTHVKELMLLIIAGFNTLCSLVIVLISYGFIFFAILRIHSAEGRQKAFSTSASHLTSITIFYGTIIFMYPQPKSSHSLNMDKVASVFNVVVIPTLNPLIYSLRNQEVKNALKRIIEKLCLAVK
How it was run: as §1

Measured: odorant receptor agonist call

Cc1cnc(C)c(C)n1
not listed: OR5AC1 (Homo sapiens) | OR5AL1 (Homo sapiens)
inactive: all other assays above

CCC(=O)C=CC1C(C)=CCCC1(C)C (configuration not stated)
inactive: OR5AC2 (Homo sapiens)

CCCCCC(S)C(C)CO (configuration not stated)
not listed: OR5A1 D183N | OR5AC1 (Homo sapiens) | OR5AL1 (Homo sapiens)
inactive: all other assays above

CC1CCCCCCCCCCCCC(=O)C1 (configuration not stated)
active: OR5AN1 (Homo sapiens)
not listed: OR5A1 D183N
inactive: all other assays above

CC1=C(O)C(=O)C(C)O1 (configuration not stated)
not listed: OR5AC1 (Homo sapiens) | OR5AL1 (Homo sapiens)
inactive: all other assays above

CC(=O)OCc1ccccc1
inactive: OR5AC2 (Homo sapiens)

CC1CC(C)(c2ccccc2)CO1 (configuration not stated)
inactive: OR5AC2 (Homo sapiens)

CCC1OC(=O)C(O)=C1C (configuration not stated)
not listed: OR5AC1 (Homo sapiens) | OR5AL1 (Homo sapiens)
inactive: all other assays above

CC(CO)CS (configuration not stated)
not listed: OR5A1 D183N | OR5AC1 (Homo sapiens) | OR5AL1 (Homo sapiens)
inactive: all other assays above

CC1=CCC2CC1C2(C)C (configuration not stated)
inactive: OR5AC2 (Homo sapiens)

COC1CC2CC1C1CC(C=O)CC21 (configuration not stated)
inactive: OR5AC2 (Homo sapiens)
